For 75 sequences, folding enthalpy and Tm results are on record in the array DNA melting data of Ke et al. (doi:10.1101/2024.01.08.574731).

The nature of data set [1]: folding enthalpy; higher = less favourable; fluorescence melt of hairpins on a sequencing array, two-state fit. The settings on record: sodium 0.088 M. The gist of the method:
(§1)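 Bootstrapped two-state fits yielded melting temperature and folding enthalpy for library hairpins. Cy3 fluorescence, with annealed Cy3 and quencher oligos, was imaged on a sequenced MiSeq flow cell in 50 mM Na-HEPES pH 8.0, 25 mM NaCl in 2.5 °C steps up to 60 °C, and normalised to pre-quench Cy3 and to control constructs. Four replicates were combined by inverse variance, and fitted temperatures were raised by 9.35 °C to match UV melts.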

A short description of data set [2]: melting temperature; fluorescence melt of hairpins on a sequencing array, two-state fit, raised by 9.35 °C to match UV melts. The settings on record: sodium 0.088 M. The gist of the method: as §1

Take GCGTCAAGACGC ((((....)))): in data set [1], the folding enthalpy was -29.9 kcal/mol. In addition, in data set [2], the Tm worked out at 55.1 °C.
Taken in the same sequence, the figures for GAGGAAGGAAACTTTCTC (((.(((....))).))) were -28.9 kcal/mol and 35.3 °C.
For GCAAGAGGAAACCCTTGC (((((.(....).))))), in that order: -25.9 kcal/mol and 45.3 °C.
Taken in the same sequence, the figures for GATCAAGGCTTGATC ((((((...)))))) were -49.3 kcal/mol and 47.8 °C.
For GCAAGGGGAAACCCCTAC (.(.(((....))).).), in data set [1], the folding enthalpy is -12 kcal/mol. In addition, the Tm in data set [2] was 28.7 °C.
For CGGGACGGAAACGTCCG (((.(((....)))))), the folding enthalpy in data set [1] is -12.9 kcal/mol. In data set [2], the Tm was 57.9 °C.
Taken in the same sequence, the figures for CGACGCGGAAACGCTTCG (((.(((....))).))) were -33.6 kcal/mol and 50.5 °C.
For GATCGAGGATCGATC ((((((...)))))), in that order: -35.4 kcal/mol and 59.6 °C.
For GTTGCTGGAAACAGTGAC ((..(((....)))..)), in that order: -28.4 kcal/mol and 39.2 °C.
Regarding GCATGTGGAAACACACGC ((.((((....)))).)), the folding enthalpy in data set [1] was -25.8 kcal/mol. In addition, in data set [2], the Tm stood at 46 °C.
Taken in the same sequence, the figures for GTAGCCGAAAGGCTTAC ((((((....))).))) were -10.3 kcal/mol and 43.1 °C.
On to GTGCACCCGAAAGGGCAC (((..(((....)))))), for which, in data set [1], the folding enthalpy was -23.9 kcal/mol. Also, the Tm in data set [2] is 52.1 °C.
Taken in the same sequence, the figures for GCAGTTGGAAACGATTGC (((.(.(....).).))) were -20.5 kcal/mol and 36.1 °C.
For GGGCTCCGAAAGGATCCC (((.(((....))).))), in that order: -44.4 kcal/mol and 53.5 °C.
For GTATTCCCGAAAGGGTAC (((..(((....)))))), in that order: -8.03 kcal/mol and 32.9 °C.
GTTCGAGGAAACTCAAAC (((.(((....))).))): the folding enthalpy in data set [1] was -13.8 kcal/mol. In addition, the Tm in data set [2] turned out to be 31 °C.
Taken in the same sequence, the figures for GCACTGCGAAAGCACAGC ((..(((....)))..)) were -11.6 kcal/mol and 29.2 °C.
Take GATTCCGGAAACAGAATC (((((.(....).))))): in data set [1], the folding enthalpy is -23.4 kcal/mol. Also, in data set [2], the Tm is 32.1 °C.
Taken in the same sequence, the figures for GACGGCGAAAGCCAGTC ((((((....))).))) were -22.7 kcal/mol and 60.2 °C.
For GATCGCGGGTGCGATC ((((((....)))))), in that order: -34.5 kcal/mol and 68.4 °C.
Taken in the same sequence, the figures for GAAAGGCGAAAGCCCTTC (((.(((....))).))) were -13 kcal/mol and 38.8 °C.
In the case of GTGCGAGGAAACTCGTAC ((.((((....)))).)), the folding enthalpy in data set [1] was -31.6 kcal/mol. The Tm in data set [2] is 53.4 °C.
Taken in the same sequence, the figures for ACACAGAAATGTGT (((((....))))) were -14.7 kcal/mol and 45.9 °C.
For GACTTACCGAAAGGTGTC (((..(((....)))))), in that order: -16.4 kcal/mol and 36.3 °C.
For GCCCAAGGAAACTTAGGC (((.(((....))).))), in that order: -21.9 kcal/mol and 35.4 °C.
GTATGCCGAAAGGCTTAC (((.(((....))).))): in data set [1], the folding enthalpy was -19 kcal/mol. Also, the Tm in data set [2] was found to be 50.6 °C.
Taken in the same sequence, the figures for GACTCAGAAATGAGTC ((((((....)))))) were -35.9 kcal/mol and 54.5 °C.
For CGATTGAAAAATCG (((((....))))), in that order: -27.8 kcal/mol and 46 °C.
For the sequence GATCCCCAATGGGATC ((((((....)))))), the folding enthalpy in data set [1] was -34.5 kcal/mol. For the same sequence, in data set [2], the Tm was found to be 59.7 °C.
In the case of GGTGTCCGAAAGGATACC (((.(((....))).))), in data set [1], the folding enthalpy is -41.5 kcal/mol. Moreover, the Tm in data set [2] stood at 59.9 °C.
Taken in the same sequence, the figures for GCTGCGCGAAAGCCGAGC (((..((....))..))) were -17 kcal/mol and 45 °C.
As for GATCCAATGCTGGATC ((((((....)))))), the folding enthalpy in data set [1] was -32.5 kcal/mol. The Tm in data set [2] came to 49.1 °C.
Taken in the same sequence, the figures for GCTCCCGGAAACAGGAGC (((((.(....).))))) were -34.3 kcal/mol and 49.5 °C.
Consider GATCTTCGAAAGATC ((((((...)))))), for which the folding enthalpy in data set [1] was -21.4 kcal/mol. In data set [2], the Tm was 39.9 °C.
For GCGTTCGCACGC ((((....)))), the folding enthalpy in data set [1] is -18.8 kcal/mol. The Tm in data set [2] was determined as 56.5 °C.
Turning to GGATGCTCGAAAGAGTCC (((..(((....)))))), in data set [1], the folding enthalpy was -12.1 kcal/mol. In data set [2], the Tm was 29.1 °C.
Take GTTTGGAAACAAAC (((((....))))): the folding enthalpy in data set [1] is -24.5 kcal/mol. Besides, the Tm in data set [2] stood at 45.6 °C.
As to GACCCCGAAAGGGGAGTC ((((((....)))..))), in data set [1], the folding enthalpy was -9.87 kcal/mol. The Tm in data set [2] was 44.6 °C.
For GATCCCGCCGGGATC ((((((...)))))), in that order: -39.7 kcal/mol and 67.6 °C.
For GCGGCTGCCCGC ((((....)))), the folding enthalpy in data set [1] is -19.4 kcal/mol. Also, in data set [2], the Tm was determined as 55 °C.
Taken in the same sequence, the figures for GCGGCGCGAAAGCCACGC (((..((....))..))) were -20.8 kcal/mol and 61.7 °C.
For GATCTGATCTCAGATC ((((((....)))))), in that order: -37.1 kcal/mol and 51.1 °C.
As for GCGAGTCCTCGC ((((....)))), the folding enthalpy in data set [1] was -30.2 kcal/mol. Further, the Tm in data set [2] worked out at 56.2 °C.
Taken in the same sequence, the figures for GTGAAACGAAAGTTCAC (((.(((....)))))) were -18.3 kcal/mol and 47.6 °C.
Taken in the same sequence, the figures for GTTTGAACGAAAGTTAAC (((..(((....)))))) were -12.3 kcal/mol and 24.4 °C.
Taken in the same sequence, the figures for GTCGGTGCGAAAGCAGAC (((..(((....)))))) were -14.2 kcal/mol and 45.2 °C.
On to GAGTCGCGAAAGCGCTC (((.(((....)))))), for which the folding enthalpy in data set [1] was -15.4 kcal/mol. In data set [2], the Tm was 54.6 °C.
For GAGCCCGAAAGGGAACTC ((((((....)))..))), in that order: -16.4 kcal/mol and 47.5 °C.
In the case of GTGCTAACGAAAGTTCAC (((..(((....)))))), the folding enthalpy in data set [1] was -7.2 kcal/mol. In data set [2], the Tm came to 25.4 °C.
Taken in the same sequence, the figures for GCGTACGACGC ((((...)))) were -23.8 kcal/mol and 53.3 °C.
For the sequence GGCCTTCGAAAGAAAGCC (((.(((....))).))), in data set [1], the folding enthalpy is -31 kcal/mol. In data set [2], the Tm is 45.7 °C.
Regarding GCGTCACCACGC ((((....)))), the folding enthalpy in data set [1] was -22.7 kcal/mol. In addition, the Tm in data set [2] is 53 °C.
For GTCATCGAAAGATGCGAC ((((((....)))..))), in that order: -19.8 kcal/mol and 46.1 °C.
For GGAGGAGGAAACTCTTCC (((.(((....))).))), the folding enthalpy in data set [1] was -29.1 kcal/mol. Also, in data set [2], the Tm stood at 42.2 °C.
For GCGATTGATCGC ((((....)))), in that order: -31.5 kcal/mol and 53.1 °C.
Taken in the same sequence, the figures for GATAACGAAAGTTGATC ((((((....))).))) were -11.2 kcal/mol and 27.6 °C.
Consider GACGGCGGAAACGCTGTC (((.(((....))).))), for which the folding enthalpy in data set [1] was -37.5 kcal/mol. For the same sequence, the Tm in data set [2] came to 64.7 °C.
In the case of GCCTCTGGAAACAGAGAC (.(((((....))))).), in data set [1], the folding enthalpy was -18.7 kcal/mol. Moreover, the Tm in data set [2] came out at 40.1 °C.
On to GGGGTCCGAAAGGATCCC (((.(((....))).))), for which the folding enthalpy in data set [1] was -36 kcal/mol. For the same sequence, in data set [2], the Tm came out at 67.9 °C.
Taken in the same sequence, the figures for GATCGCACCGCGATC ((((((...)))))) were -34 kcal/mol and 69 °C.
For GGGCATGGAAACATGTCC ((.((((....)))).)), in that order: -43.4 kcal/mol and 54.3 °C.
With GTCCTCTCGAAAGAGGAC (((..(((....)))))), in data set [1], the folding enthalpy is -36.2 kcal/mol. In addition, the Tm in data set [2] turned out to be 58.5 °C.
For GTTCTCGGAAACGAGAGC (.(((((....))))).), the folding enthalpy in data set [1] was -27.5 kcal/mol. The Tm in data set [2] was 48.2 °C.
On to GCGCGAACGAAAGTTCGC (((..(((....)))))), for which the folding enthalpy in data set [1] was -6.27 kcal/mol. Further, in data set [2], the Tm worked out at 68.4 °C.
Taken in the same sequence, the figures for GATCCACGAAAGTGTATC (((.(((....))).))) were -24.2 kcal/mol and 37.6 °C.
For GATCAAGGAAACCTGATC (((((.(....).))))), the folding enthalpy in data set [1] was -29.1 kcal/mol. For the same sequence, in data set [2], the Tm was determined as 35.6 °C.
Taken in the same sequence, the figures for GATCAAAGAGTTGATC ((((((....)))))) were -21.3 kcal/mol and 37.2 °C.
For GGAGTCGAAAGACCATCC ((((((....)))..))), in that order: -11.2 kcal/mol and 29.5 °C.
Taken in the same sequence, the figures for GCCGGGCGAAAGCACCGC ((.(.((....)).).)) were -14.1 kcal/mol and 49 °C.
With GGTCTGCGAAAGCACACC (((.(((....))).))), the folding enthalpy in data set [1] was -20.9 kcal/mol. Also, the Tm in data set [2] turned out to be 42.1 °C.
Taken in the same sequence, the figures for GGTCACGAAAGTGTCACC ((((((....)))..))) were -13.3 kcal/mol and 37.9 °C.
For GACTACGAAAGTATAGTC ((((((....)))..))), in that order: -23.3 kcal/mol and 36.8 °C.
Consider GGCAAGTCGAAAGACGCC (((..(((....)))))), for which the folding enthalpy in data set [1] was -18.2 kcal/mol. In addition, the Tm in data set [2] was determined as 53.1 °C.
Take GAGACGACGAAAGTCCTC (((..(((....)))))): in data set [1], the folding enthalpy was -16.7 kcal/mol. Also, the Tm in data set [2] is 26.8 °C.
For GGTAGAGGAAACTCTATC (.(((((....))))).), in that order: -26.9 kcal/mol and 37.1 °C.
